Measurements as given in PubChem BioAssay AID488947 (Sanford-Burnham Center for Chemical Genomics, 2010).
Active and inactive are the calls of the source.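 Rule for the calls: active = compounds letting at most 1% of the green fluorescent tagged protein gather at the cell membrane; inactive = the rest.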

Molecular target: G-protein coupled receptor 55 (Homo sapiens) (UniProt Q9Y2T6)
Test: inhibition of agonist-driven PKCbII translocation via GPR55 – imaging, HEK293, PKCbII-GFP, SAR follow-up (AID 488947)
Conditions: HEK293 GPR55 + PKCbetaII-GFP, membrane recruitment imaging
Outline: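 System: Transfected HEK293 with GPR55 and PKCβII-GFP | Reagent: 10 µM AM251 | Times: Compound pre-incubation 15 min at 37 °C, then AM251 exposure 30 min | Buffer or medium: Serum-free MEM | Signal: Fluorescence imaging of GFP after 1% PFA fixation, scored by eye | Dosing: Four compound doses between 10 and 100 µM | Replicates: Duplicates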

G-protein coupled receptor 55 (Homo sapiens), sequence (Q9Y2T6 whole entry, looked up): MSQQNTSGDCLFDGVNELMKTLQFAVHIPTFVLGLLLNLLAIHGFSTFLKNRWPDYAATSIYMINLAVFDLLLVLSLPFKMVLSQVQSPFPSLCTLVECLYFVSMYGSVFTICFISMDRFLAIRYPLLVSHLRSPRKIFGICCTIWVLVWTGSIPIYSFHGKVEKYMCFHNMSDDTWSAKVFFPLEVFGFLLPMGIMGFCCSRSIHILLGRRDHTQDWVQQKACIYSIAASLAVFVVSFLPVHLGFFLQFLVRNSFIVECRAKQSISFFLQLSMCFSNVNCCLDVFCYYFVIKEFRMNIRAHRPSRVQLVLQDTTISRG

outcome, active:
Cc1cc(C)c2nc(-c3ccccn3)cc(C(=O)Nc3ccc(S(=O)(=O)Nc4onc(C)c4C)cc3)c2c1
Cc1nc(N2CCN(C(=O)c3ccco3)CC2)c2c3c(sc2n1)CCCC3 active; +
Cc1ccc(C2(C(=O)N3CCC(n4nc(-c5ccccc5)oc4=O)CC3)CC2)cc1
